Experimental data as given in publication PMC7511286 (European Journal of Drug Metabolism and Pharmacokinetics, 2020).
Marks after values point to notes of the source that are not given here.

What was measured:
[1] = MAD study: multiple ascending oral dose pharmacokinetics; type: in vivo, human
In short: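 Healthy males took oral tablets once daily for 14 days after an overnight fast of at least 8 h, continued 1 h on profile days. Plasma was sampled 0.5–24 h after the day 0 dose, as troughs, and 0.5–72 h after the day 13 dose. LC-MS/MS used ESI−, LLOQ 0.1 μg/ml. AUC was by linear-log trapezoid. CL/F = dose/AUC0–24; RAAUC = AUC0–24 (day 13–14)/AUC0–24 (day 0–1).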

[2] = SAD study: safety and tolerability; type: in vivo, human
In short: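 Healthy males aged 18–55 took oral tablets. Treatment-emergent AEs were recorded by clinical evaluation. Vital signs (blood pressure, pulse), 12-lead and Holter ECG, physical examination, and urine and plasma laboratory tests were also assessed. AEs of special interest were hematuria and retroperitoneal colicky pain with suspected or confirmed nephrolithiasis. Subjects were hospitalized around dosing.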

[3] = Day 13, 30 mg once daily, n = 12, geometric mean (geometric %CV)
[4] = Day 13, 40 mg once daily, n = 12, geometric mean (geometric %CV)
[5] = Day 13, 50 mg once daily not pre-dosed, n = 8, geometric mean (geometric %CV)
[6] = Day 13, 50 mg once daily pre-dosed, n = 8, geometric mean (geometric %CV)
[7] = Day 13–14 / Day 0–1, 30 mg once daily, n = 12, geometric mean (geometric %CV)

COc1cccc(-c2ccc(NC(=O)C3=C(C(=O)O)CCC3)c(F)c2)c1 [IMU-838, vidofludimus calcium]
Cmax ([1]; Day 0, 30 mg, n = 12, geometric mean (geometric %CV)): 3.979 (39.5) μg/ml | Cmax ([1]; Day 0, 40 mg, n = 12, geometric mean (geometric %CV)): 5.805 (32.3) μg/ml | Cmax ([1]; Day 0, 50 mg not pre-dosed, n = 8, geometric mean (geometric %CV)): 5.016 (51.1) μg/ml | AUC0–t [1, 3]: 188.554 (30.3) μg·h/ml | CL/F [1, 3]: 4.985 (25.0) ml/min | Cmax [1, 3]: 6.543 (25.8) μg/ml | AUC0–t [1, 4]: 284.959 (25.3) μg·h/ml | CL/F [1, 4]: 4.201 (22.6) ml/min | Cmax [1, 4]: 10.911 (20.2) μg/ml | CL/F ([1]; Day 13, 50 mg once daily all, n = 16, geometric mean (geometric %CV)): 5.008 (20.9) ml/min | AUC0–t [1, 5]: 310.301 (32.7) μg·h/ml | CL/F [1, 5]: 4.982 (27.3) ml/min | Cmax [1, 5]: 10.841 (21.5) μg/ml | AUC0–t [1, 6]: 304.154 (16.1) μg·h/ml | CL/F [1, 6]: 5.034 (14.1) ml/min | Cmax [1, 6]: 10.725 (20.1) μg/ml | RAAUC (accumulation ratio for AUC0–24) [1, 7]: 1.958 (24.4) | RACmax (accumulation ratio for Cmax) [1, 7]: 1.644 (37.6) | RAAUC (accumulation ratio for AUC0–24) ([1]; Day 13–14 / Day 0–1, 40 mg once daily, n = 9, geometric mean, geometric %CV 23.1): 2.077^e (23.1) | RACmax (accumulation ratio for Cmax) ([1]; Day 13–14 / Day 0–1, 40 mg once daily, n = 12, geometric mean (geometric %CV)): 1.880 (30.1) | AUC(0-t) ([1]; male, human, plasma, oral, 30 mg, AUC0–24, Day 0, 30 mg, n = 12, geometric mean (geometric %CV)): 51200 ng·h/mL | AUC(0-t) ([1]; male, human, plasma, oral, 30 mg, AUC0–t, geometric mean, Day 0, 30 mg): 51100 ng·h/mL | Cmax ([1]; male, human, plasma, oral, 30 mg, Cmax, Day 0, 30 mg, n = 12, geometric mean (geometric %CV)): 3980 ng/mL | Tmax ([1]; male, human, plasma, oral, 30 mg, tmax, Day 0, 30 mg, n = 12, median (minimum–maximum)): 3 h | AUC(0-t) ([1]; male, human, plasma, oral, 40 mg, AUC0–t, geometric mean, Day 0, 40 mg): 71700 ng·h/mL | Cmax ([1]; male, human, plasma, oral, 40 mg, Cmax, Day 0, 40 mg, n = 12, geometric mean (geometric %CV)): 5810 ng/mL | Tmax ([1]; male, human, plasma, oral, 40 mg, tmax, Day 0, 40 mg, n = 12, median (minimum–maximum)): 3 h | AUC(0-t) ([1]; male, human, plasma, oral, 50 mg, AUC0–24, Day 0, 50 mg not pre-dosed, n = 8, geometric mean (geometric %CV)): 67100 ng·h/mL | AUC(0-t) ([1]; male, human, plasma, oral, 50 mg, AUC0–t, geometric mean, Day 0, 50 mg not pre-dosed): 66700 ng·h/mL | Cmax ([1]; male, human, plasma, oral, 50 mg, Cmax, Day 0, 50 mg all, n = 16, geometric mean (geometric %CV)): 6040 ng/mL | Cmax ([1]; male, human, plasma, oral, 50 mg, Cmax, Day 0, 50 mg not pre-dosed, n = 8, geometric mean (geometric %CV)): 5020 ng/mL | Cmax ([1]; male, human, plasma, oral, 50 mg, Cmax, Day 0, 50 mg pre-dosed, n = 8, geometric mean (geometric %CV)): 7260 ng/mL | Tmax ([1]; male, human, plasma, oral, 50 mg, tmax, Day 0, 50 mg all, n = 16, median (minimum–maximum)): 2 h | Tmax ([1]; male, human, plasma, oral, 50 mg, tmax, Day 0, 50 mg not pre-dosed, n = 8, median (minimum–maximum)): 3 h | Tmax ([1]; male, human, plasma, oral, 50 mg, tmax, Day 0, 50 mg pre-dosed, n = 8, median (minimum–maximum)): 2 h | Tmax ([1]; male, human, plasma, oral, median tmax, range over groups, Day 0): 2 to 3 h | accumulation factor for multiple daily dosing ([1]; multiple once-daily dosing): approximately 2 | dose dependence of plasma pharmacokinetics ([1]; repeated oral 30 to 50 mg, fasted): dose-proportional | TEAE Flatulence: subjects having the event ([2]; 10 mg fasted, n = 6): 1 (16.7) N (%) | TEAE Headache: subjects having the event ([2]; 10 mg fasted, n = 6): 1 (16.7) N (%) | TEAE Micturition urgency: number of events ([2]; 10 mg fasted, n = 6): 1 | TEAE Micturition urgency: subjects having the event ([2]; 10 mg fasted, n = 6): 1 (16.7) N (%) | TEAE Viral upper respiratory tract infection: number of events ([2]; 10 mg fasted, n = 6): 2 | TEAE Viral upper respiratory tract infection: subjects having the event ([2]; 10 mg fasted, n = 6): 2 (33.3) N (%) | TEAEs Total: number of events ([2]; 10 mg fasted, n = 6): 5 | TEAEs Total: subjects having the event ([2]; 10 mg fasted, n = 6): 3 (50.0) N (%) | TEAE Epistaxis: subjects having the event ([2]; 10 mg fed, n = 6): 1 (16.7) N (%) | TEAEs Total: number of events ([2]; 10 mg fed, n = 6): 1 | TEAEs Total: subjects having the event ([2]; 10 mg fed, n = 6): 1 (16.7) N (%) | TEAE Headache: subjects having the event ([2]; 20 mg fasted, n = 6): 1 (16.7) N (%) | TEAEs Total: number of events ([2]; 20 mg fasted, n = 6): 1 | TEAEs Total: subjects having the event ([2]; 20 mg fasted, n = 6): 1 (16.7) N (%) | TEAE Opiates positive: number of events ([2]; 30 mg fasted, n = 6): 1 | TEAE Opiates positive: subjects having the event ([2]; 30 mg fasted, n = 6): 1 (16.7) N (%) | TEAEs Total: number of events ([2]; 30 mg fasted, n = 6): 1 | TEAEs Total: subjects having the event ([2]; 30 mg fasted, n = 6): 1 (16.7) N (%) | TEAE Rhinitis: subjects having the event ([2]; 40 mg fasted, n = 5): 1 (20.0) N (%) | TEAEs Total: number of events ([2]; 40 mg fasted, n = 5): 1 | TEAEs Total: subjects having the event ([2]; 40 mg fasted, n = 5): 1 (20.0) N (%) | AEs of special interest (hematuria, retroperitoneal colicky pain) ([2]; all single doses): no AEs of special interest were observed | total number of TEAEs ([2]; all single doses, 12 subjects): nine | tolerability ([2]; single oral doses 10–40 mg): well tolerated
